Test results: ChEMBL document CHEMBL1687868, “Bioactive compounds from the fern Lepisorus contortus” (J Nat Prod, 2011)
Calls of active or inactive are those of the source. The rule behind the calls is not given here.

What was measured:
[1] = Inhibition of TNF-alpha-induced NFkappaB activation in human HEK293 cells after 6 hrs by luciferase reporter gene assay; format: cell-based; conditions: HEK293, 6 h
Aromatase = target: T1, Aromatase (Homo sapiens, UniProt P11511); assay: Inhibition of aromatase preincubated with 2.6 mM NADP+ for 10 mins before substrate addition measured after 30 mins by fluorescence assay
T1 sequence (P11511 whole entry): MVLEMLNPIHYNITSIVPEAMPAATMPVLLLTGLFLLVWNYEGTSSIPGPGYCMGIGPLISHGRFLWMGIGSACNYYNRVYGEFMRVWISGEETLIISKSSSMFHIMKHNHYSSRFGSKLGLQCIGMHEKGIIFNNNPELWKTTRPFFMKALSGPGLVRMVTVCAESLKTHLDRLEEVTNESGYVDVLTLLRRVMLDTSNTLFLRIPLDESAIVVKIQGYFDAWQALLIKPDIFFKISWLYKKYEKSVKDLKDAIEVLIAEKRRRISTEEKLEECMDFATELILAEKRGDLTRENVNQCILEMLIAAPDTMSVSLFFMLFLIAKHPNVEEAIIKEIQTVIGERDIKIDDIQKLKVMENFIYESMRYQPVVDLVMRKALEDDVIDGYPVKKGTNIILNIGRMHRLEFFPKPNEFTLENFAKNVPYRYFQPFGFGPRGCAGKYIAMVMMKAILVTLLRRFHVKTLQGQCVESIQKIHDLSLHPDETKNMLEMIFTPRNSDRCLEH
How it was run: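 Compounds preincubated 10 min at 37 °C with NADPH-regenerating system (2.6 mM NADP+, 7.6 mM glucose 6-phosphate, G6PDH, MgCl2, albumin; 50 mM K phosphate pH 7.4). CYP19 with 0.4 µM dibenzylfluorescein then added for 30 min at 37 °C. Stopped with 2 N NaOH and held a further 2 h at 37 °C. Fluorescence read at ex 485/em 530. Five concentrations; three independent experiments in duplicate.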

RAW264.7 = assay: Inhibition of NO production in mouse RAW264.7 cells at 20 ug/ml after 30 mins by Griess assay; format: functional, cell-based; conditions: in the assay text read “after 24 hrs” for “after 30 mins”
How it was run: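 RAW 264.7 cells plated for 24 h. Compound in phenol red-free DMEM added 30 min before LPS (1 µg/mL), then 24 h incubation. Nitrite measured with Griess reagent (1% sulfanilamide, 0.1% N-(1-naphthyl)ethylenediamine in 2.5% H3PO4) at 540 nm, against an NaNO2 standard curve.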

[2] = target: T2, Prostaglandin G/H synthase 1 (Ovis aries) (UniProt P05979); assay: Inhibition of ovine COX1 assessed as PGE2 formation at 10 ug/ml by LC-MS-MS analysis
T2 sequence (whole entry): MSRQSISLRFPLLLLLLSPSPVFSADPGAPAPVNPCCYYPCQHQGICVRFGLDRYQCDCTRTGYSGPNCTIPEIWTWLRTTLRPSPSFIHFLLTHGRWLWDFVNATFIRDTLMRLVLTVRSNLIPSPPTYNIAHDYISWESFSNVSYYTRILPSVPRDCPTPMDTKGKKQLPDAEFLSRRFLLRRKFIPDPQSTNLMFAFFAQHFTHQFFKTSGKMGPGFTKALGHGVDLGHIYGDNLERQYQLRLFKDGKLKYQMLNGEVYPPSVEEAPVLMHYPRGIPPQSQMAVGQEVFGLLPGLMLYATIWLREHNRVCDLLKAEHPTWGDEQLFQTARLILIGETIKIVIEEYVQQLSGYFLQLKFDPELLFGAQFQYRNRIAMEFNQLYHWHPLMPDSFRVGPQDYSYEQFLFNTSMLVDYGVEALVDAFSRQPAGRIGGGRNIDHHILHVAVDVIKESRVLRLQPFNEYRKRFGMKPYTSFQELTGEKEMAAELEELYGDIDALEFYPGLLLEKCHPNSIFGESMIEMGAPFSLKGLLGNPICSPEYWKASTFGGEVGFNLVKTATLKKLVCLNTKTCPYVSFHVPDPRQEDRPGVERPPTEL
How it was run: (§1)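 COX-1 (ovine) or COX-2 (human), 0.2 µg, activated in Tris-HCl pH 8.0 with hematin (1 µM final) and L-epinephrine (2 mM final). Test solution preincubated 10 min at 37 °C. Reaction started with arachidonic acid (5 µM final), stopped with HCl after 2 min. d4-PGE2 added as internal standard and PGE2 extracted with […] for LC-MS.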

[3] = target: T3, Prostaglandin G/H synthase 2 (Homo sapiens) (UniProt P35354); assay: Inhibition of human COX2 assessed as PGE2 formation at 10 ug/ml by LC-MS-MS analysis; how it was run: as §1
T3 sequence (whole entry): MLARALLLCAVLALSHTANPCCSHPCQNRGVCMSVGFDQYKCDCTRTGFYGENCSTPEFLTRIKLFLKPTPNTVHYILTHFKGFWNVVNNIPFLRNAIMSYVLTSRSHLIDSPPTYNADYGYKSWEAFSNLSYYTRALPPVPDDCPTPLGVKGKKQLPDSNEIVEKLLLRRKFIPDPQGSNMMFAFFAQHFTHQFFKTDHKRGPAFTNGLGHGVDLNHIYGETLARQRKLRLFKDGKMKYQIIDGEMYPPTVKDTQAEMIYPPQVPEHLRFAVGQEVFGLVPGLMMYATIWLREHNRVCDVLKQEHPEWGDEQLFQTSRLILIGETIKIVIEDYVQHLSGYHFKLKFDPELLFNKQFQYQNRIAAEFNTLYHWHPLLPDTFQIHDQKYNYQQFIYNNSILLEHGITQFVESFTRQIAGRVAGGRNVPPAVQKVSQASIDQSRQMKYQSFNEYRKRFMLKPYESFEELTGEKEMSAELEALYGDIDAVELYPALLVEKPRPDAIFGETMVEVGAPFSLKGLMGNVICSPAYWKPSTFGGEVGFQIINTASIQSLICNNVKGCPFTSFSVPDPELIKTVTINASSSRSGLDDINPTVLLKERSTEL

[4] = Cytotoxicity against mouse Hepa-1c1c7 cells assessed as cell growth inhibition at 20 ug/ml after 72 hrs by sulforhodamine B assay; format: cell-based; conditions: hepa-1c1c7, 72 h
How it was run: (§2)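 Cells held in medium with 10% heat-inactivated FBS and penicillin/streptomycin/amphotericin B (Hepa1c1c7 in α-MEM; MCF-7 in MEME plus 10 mg/L insulin). Samples added in triplicate, 37 °C, 5% CO2, 72 h. Cells fixed with cold 20% TCA at 4 °C for 30 min, stained with 0.4% sulforhodamine B, dye dissolved in 10 mM Tris pH 10, OD read at 515 nm. Growth given as % of 10% aqueous DMSO control.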

MCF7 = assay: Cytotoxicity against human MCF7 cells assessed as cell growth inhibition at 20 ug/ml after 72 hrs by sulforhodamine B assay; format: functional, cell-based; how it was run: as §2

| IC50 [1] | IC50 (Aromatase) | inhibition [2] | inhibition [3] | SMILES | inhibition (RAW264.7) | Activity [4] | Activity (MCF7) |
| --- | --- | --- | --- | --- | --- | --- | --- |
| 3.76 µM | – | – | – | Cc1ccc(S(=O)(=O)N[C@@H](Cc2ccccc2)C(=O)CCl)cc1 [TPCK] | – | – | – |
| – | 26.8 µM | inactive | inactive | O=C(/C=C/c1ccc(O)c(O)c1)O[C@H]1[C@H](O)[C@@H](CO)O[C@@H](OCCc2ccc(O)c(O)c2)[C@@H]1O[C@@H]1OC[C@](O)(CO)[C@H]1O | inactive | Non-toxic | Not toxic |
| – | 32.3 µM | inactive | inactive | O=C(/C=C/c1ccc(O)c(O)c1)OC[C@H]1O[C@@H](OCCc2ccc(O)c(O)c2)[C@H](O[C@@H]2OC[C@](O)(CO)[C@H]2O)[C@@H](O)[C@@H]1O | inactive | Non-toxic | Not toxic |
| – | 35.3 µM | inactive | inactive | O=C(/C=C/c1ccc(O)c(O)c1)OC[C@H]1O[C@@H](OCCc2ccc(O)c(O)c2)[C@H](O)[C@@H](O)[C@@H]1O [CALCEOLARIOSIDE B] | inactive | Non-toxic | Not toxic |
| – | – | inactive | inactive | O=C(/C=C/c1ccc(O)c(O)c1)O[C@H]1[C@H](O)[C@@H](O[C@@H]2OC[C@](O)(CO)[C@H]2O)[C@H](OCCc2ccc(O)c(O)c2)O[C@@H]1CO [FUCATOSIDE A] | inactive | Non-toxic | Not toxic |
| – | – | inactive | inactive | O=c1c(O[C@@H]2O[C@H](CO)[C@@H](O)[C@H](O)[C@H]2O)c(-c2ccc(O)c(O)c2)oc2cc(O)cc(O)c12 [ISOQUERCETIN] | inactive | Non-toxic | Not toxic |
| – | – | inactive | inactive | O=C(/C=C/c1ccc(O)c(O)c1)O[C@H]1[C@H](O)[C@@H](CO)O[C@@H](OCCc2ccc(O)cc2)[C@@H]1O[C@@H]1OC[C@](O)(CO)[C@H]1O | inactive | Non-toxic | Not toxic |
| – | – | inactive | inactive | O=c1ccn([C@@H]2O[C@H](CO)[C@@H](O)[C@@H]2O)c(=O)[nH]1 [ARAURIDINE] | inactive | Non-toxic | Not toxic |
| – | – | inactive | inactive | OC[C@H]1O[C@@H](OCCc2ccc(O)c(O)c2)[C@H](O)[C@@H](O)[C@@H]1O | inactive | Non-toxic | Not toxic |
| – | – | inactive | inactive | COc1c(-c2ccc(O)cc2)oc2cc(O[C@@H]3O[C@H](CO[C@@H]4O[C@@H](CO)[C@H](O)[C@H]4O)[C@@H](O)[C@H](O)[C@H]3O)cc(O)c2c1=O | inactive | Non-toxic | Not toxic |
| – | – | inactive | inactive | COc1c(-c2ccc(O)c(O)c2)oc2cc(O[C@@H]3O[C@H](CO)[C@@H](O)[C@H](O)[C@H]3O)cc(O)c2c1=O [TRANSILIN] | inactive | Non-toxic | Not toxic |
| – | – | inactive | inactive | COc1c(-c2ccc(O)c(O)c2)oc2cc(O[C@@H]3O[C@H](CO[C@@H]4O[C@@H](C)[C@H](O)[C@@H](O)[C@H]4O)[C@@H](O)[C@H](O)[C@H]3O)cc(O)c2c1=O | inactive | Non-toxic | Not toxic |
| – | 30.7 µM | inactive | inactive | O=C(/C=C/c1ccc(O)c(O)c1)O[C@H]1[C@H](O)[C@@H](O[C@@H]2OC[C@](O)(CO)[C@H]2O)[C@H](OCCc2ccc(O)cc2)O[C@@H]1CO | inactive | Non-toxic | Not toxic |
| – | – | inactive | inactive | COc1c(-c2ccc(O)cc2)oc2cc(O[C@@H]3O[C@H](CO[C@@H]4O[C@@H](C)[C@H](O)[C@@H](O)[C@H]4O)[C@@H](O)[C@H](O)[C@H]3O)cc(O)c2c1=O | inactive | Non-toxic | Not toxic |
| – | – | inactive | inactive | COc1cc([C@@H](O)[C@@H](CO)Oc2ccc(/C=C/CO)cc2OC)ccc1O (relative stereo) | inactive | Non-toxic | Not toxic |
| – | – | inactive | inactive | COc1c(-c2ccc(O)cc2)oc2cc(O[C@@H]3O[C@H](CO)[C@@H](O)[C@H](O)[C@H]3O)cc(O)c2c1=O | inactive | Non-toxic | Not toxic |
